Measurements taken from ChEMBL document CHEMBL3045298, “Furan-2,5-dimethylene-tethered bis-imidacloprid insecticide conferring high potency” (J Agric Food Chem, 2010).

Key:
[1] = test system: Musca domestica; experiment: Insecticidal activity against Musca domestica (house fly) measured after intrathoracic compound injection in presence of cytochrome P450 inhibitor O-propyl O-(2-propynyl) phenylphosphonate; assay type: functional
In short: (§1)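 Houseflies were first pretreated with the P450 inhibitor O-propyl O-(2-propynyl) phenylphosphonate, then dosed by intrathoracic injection. Lethality was scored 24 h after administration, and the 50% lethal dose was determined.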

[2] = biological target: T1, Nicotinic acetylcholine receptor alpha 5 subunit (Musca domestica, UniProt A9XFY4); experiment: Displacement of [3H]IMI from Musca domestica (house fly) brain nicotinic acetylcholine receptor
T1 sequence (A9XFY4 whole entry): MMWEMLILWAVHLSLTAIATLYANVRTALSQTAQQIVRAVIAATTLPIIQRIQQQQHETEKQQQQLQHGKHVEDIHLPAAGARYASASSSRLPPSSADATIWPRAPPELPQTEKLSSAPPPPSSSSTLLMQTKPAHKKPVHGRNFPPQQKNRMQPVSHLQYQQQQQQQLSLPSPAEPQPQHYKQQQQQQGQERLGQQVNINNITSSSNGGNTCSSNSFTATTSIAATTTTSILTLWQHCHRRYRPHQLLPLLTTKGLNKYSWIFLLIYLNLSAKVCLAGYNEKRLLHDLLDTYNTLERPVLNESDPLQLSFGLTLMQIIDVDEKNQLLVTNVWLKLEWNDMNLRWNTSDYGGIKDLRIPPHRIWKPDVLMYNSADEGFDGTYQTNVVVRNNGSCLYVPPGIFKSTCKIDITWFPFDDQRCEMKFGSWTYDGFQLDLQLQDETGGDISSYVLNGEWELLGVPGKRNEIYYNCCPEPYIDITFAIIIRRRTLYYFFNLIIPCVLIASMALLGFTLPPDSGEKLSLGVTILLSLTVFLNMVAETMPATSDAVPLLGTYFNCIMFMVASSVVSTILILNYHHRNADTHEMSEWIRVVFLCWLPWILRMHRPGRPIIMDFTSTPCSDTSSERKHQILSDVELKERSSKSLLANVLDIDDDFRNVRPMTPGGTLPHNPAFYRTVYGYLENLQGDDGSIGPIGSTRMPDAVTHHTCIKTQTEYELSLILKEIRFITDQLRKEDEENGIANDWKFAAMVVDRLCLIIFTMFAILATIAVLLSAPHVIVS
In short: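 Native housefly (Musca domestica) brain nAChR preparation with [3H]IMI radioligand at 5 nM (Kd 5.4 nM). IC50 is the molar concentration inhibiting 50% of specific [3H]IMI binding, fitted by iterative nonlinear least-squares regression. Ki derived as IC50/(1 + [L]/Kd).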

[3] = test system: Musca domestica; experiment: Insecticidal activity against Musca domestica (house fly) assessed as mortality at LD50 concentration intrathoracic injection in presence of cytochrome P450 inhibitor O-propyl O-(2-propynyl) phenylphosphonate; assay type: functional; in short: as §1

Row | SMILES | LD50 [1] [mg/kg] | Ki [2] [nM] | mortality [3] [%]
1 | O=[N+]([O-])/N=C1\N(Cc2ccc(Cl)nc2)CCN1Cc1cccc(CN2CCN(Cc3ccc(Cl)nc3)/C2=N\[N+](=O)[O-])n1 | > 1 | 5200 | 0
2 | O=[N+]([O-])/N=C1\N(Cc2ccc(Cl)nc2)CCN1Cc1cccc(CN2CCN(Cc3ccc(Cl)nc3)/C2=N\[N+](=O)[O-])c1 | > 1 | 2770 | 0
3 | O=[N+]([O-])/N=C1\N(Cc2ccc(Cl)nc2)CCN1Cc1ccc(CN2CCN(Cc3ccc(Cl)nc3)/C2=N\[N+](=O)[O-])o1 | 0.14 | 30 | –
4 | O=[N+]([O-])/N=C1\N(Cc2ccc(Cl)nc2)CCN1Cc1ccccc1-c1ccccc1CN1CCN(Cc2ccc(Cl)nc2)/C1=N\[N+](=O)[O-] | > 1 | 800 | 10
5 | O=C(/N=C1/N(CCCCCCN2CCN(Cc3ccc(Cl)nc3)/C2=N/C(=O)C(F)(F)F)CCN1Cc1ccc(Cl)nc1)C(F)(F)F | > 1 | 26000 | 0
6 | O=[N+]([O-])/N=C1/N(CCCOCCCN2CCN(Cc3ccc(Cl)nc3)/C2=N\[N+](=O)[O-])CCN1Cc1ccc(Cl)nc1 | > 1 | 2660 | 0
7 | O=[N+]([O-])/N=C1/N(Cc2ccc(Cc3ccc(CN4CCN(Cc5ccc(Cl)nc5)/C4=N\[N+](=O)[O-])cc3)cc2)CCN1Cc1ccc(Cl)nc1 | > 1 | 17000 | 0
8 | O=C(/N=C1/N(CCCCCCCN2CCN(Cc3ccc(Cl)nc3)/C2=N/C(=O)C(F)(F)F)CCN1Cc1ccc(Cl)nc1)C(F)(F)F | > 1 | 2900 | 0
9 | O=C(/N=C1/N(CCCCCCCCN2CCN(Cc3ccc(Cl)nc3)/C2=N\C(=O)C(F)(F)F)CCN1Cc1ccc(Cl)nc1)C(F)(F)F | > 1 | 26000 | 0
10 | O=[N+]([O-])/N=C1\N(Cc2ccc(Cl)nc2)CCN1Cc1cncc(CN2CCN(Cc3ccc(Cl)nc3)/C2=N\[N+](=O)[O-])c1 | > 1 | 2300 | 10
11 | O=C(/N=C1/N(CCCCCN2CCN(Cc3ccc(Cl)nc3)/C2=N/C(=O)C(F)(F)F)CCN1Cc1ccc(Cl)nc1)C(F)(F)F | > 1 | 16000 | 0
12 | CC(C)(CCN1CCN(Cc2ccc(Cl)nc2)/C1=N\[N+](=O)[O-])CCN1CCN(Cc2ccc(Cl)nc2)/C1=N\[N+](=O)[O-] | > 1 | 1460 | 0
13 | O=[N+]([O-])/N=C1\N(Cc2ccc(Cl)nc2)CCN1Cc1ccc(CN2CCN(Cc3ccc(Cl)nc3)/C2=N\[N+](=O)[O-])s1 | 1 | 150 | –
14 | O=[N+]([O-])/N=C1/N(CCOCCN2CCN(Cc3ccc(Cl)nc3)/C2=N\[N+](=O)[O-])CCN1Cc1ccc(Cl)nc1 | > 1 | 530 | 0
15 | O=[N+]([O-])/N=C1/N(Cc2ccc(CN3CCN(Cc4ccc(Cl)nc4)/C3=N\[N+](=O)[O-])cc2)CCN1Cc1ccc(Cl)nc1 | > 1 | 2270 | 0
16 | O=C(CN1CCN(Cc2ccc(Cl)nc2)/C1=N\[N+](=O)[O-])OCCOC(=O)CN1CCN(Cc2ccc(Cl)nc2)/C1=N\[N+](=O)[O-] | > 1 | 1550 | 0
17 | O=[N+]([O-])NC1=NCCN1Cc1ccc(Cl)nc1 [IMIDACLOPRID] | 0.03 | 4.6 | –
